# Calls of active or inactive are those of the source. No cut-off for these calls is given here.
# What was measured:
# [1] = Metabolic stability in human plasma assessed as compound remaining at 5 uM measured at 120 mins by LC/MS analysis; type: ADME, cell-free
# Summary of the method: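 Compound added to human plasma at 5 µM final and incubated at 37 °C for up to 120 min. Samples quenched in two volumes of chilled acetonitrile and centrifuged at 4 °C. Remaining compound quantified by LC/MS.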
# [2] = Toxicity in ip dosed CD-1 nude mouse xenografted with GTL16 cells overexpressing c-Met administered as q5d/week for 2 weeks starting 3 days after tumor injection measured on day 5 post last dose; type: organism-based; conditions: in vivo
# Summary of the method: (§1)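 Female athymic nude mice, 5–6 weeks old, implanted s.c. in the right flank with 5 × 10^6 exponentially growing tumour cells and given i.p. doses (mg/10 mL/kg) over 2 weeks starting 3 days after implantation. Toxicity endpoints were maximum body weight loss, BWL% = 100 − [(mean BW day x / mean BW day 1) × 100], and deaths occurring before the first control death.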
# [3] = system: GTL 16; experiment: Antitumor activity against human GTL16 cells overexpressing c-Met xenografted in CD-1 nude mouse assessed as tumor growth inhibition at 50 mg/kg, ip administered as q5d/week for 2 weeks starting 3 days after tumor injection measured on day 5 post last dose relative to vehicle-treated control; type: functional, organism-based; design: dose 50 mg/kg
# Summary of the method: (§2)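 Female athymic nude mice, 5-6 weeks old; 5 × 10^6 exponentially growing tumor cells inoculated s.c. in right flank. Treatment i.p. from day 3 after tumor injection. Tumor volume measured biweekly as d²·D/2. TVI% = 100 − (mean TV treated/mean TV control × 100), evaluated 5 days after last treatment; Mann-Whitney test vs vehicle group.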
# [4] = system: Mus musculus; experiment: In vivo inhibition of HSP90 in human GTL16 cells overexpressing c-Met xenografted in CD-1 nude mouse assessed as downregulation of CDK4 protein expression at 50 mg/kg, ip administered as q5d/week for 2 weeks starting 3 days after tumor injection measured at 6 hrs post last dose by Western blot analysis; type: functional, organism-based; design: dose 50 mg/kg
# [5] = Toxicity in ip dosed CD-1 nude mouse xenografted with human A431 cells overexpressing EGFR administered as q5d/week for 2 weeks starting 3 days after tumor injection measured on day 5 post last dose; type: organism-based, A-431; conditions: in vivo; summary of the method: as §1
# [6] = system: Mus musculus; experiment: In vivo inhibition of HSP90 in human GTL16 cells overexpressing c-Met xenografted in CD-1 nude mouse assessed as induction of HSP70 protein expression at 50 mg/kg, ip administered as q5d/week for 2 weeks starting 3 days after tumor injection measured at 6 hrs post last dose by Western blot analysis; type: functional, organism-based; design: dose 50 mg/kg
# [7] = system: Mus musculus; experiment: In vivo inhibition of HSP90 in human A431 cells overexpressing EGFR xenografted in CD-1 nude mouse assessed as downregulation of EGFR protein expression at 50 mg/kg, ip administered as q5d/week for 2 weeks starting 3 days after tumor injection measured at 2 hrs post last dose by Western blot analysis; type: functional, organism-based; design: dose 50 mg/kg; conditions: A-431
# [8] = system: Mus musculus; experiment: In vivo inhibition of HSP90 in human GTL16 cells overexpressing c-Met xenografted in CD-1 nude mouse assessed as downregulation of AKT protein expression at 50 mg/kg, ip administered as q5d/week for 2 weeks starting 3 days after tumor injection measured at 6 hrs post last dose by Western blot analysis; type: functional, organism-based; design: dose 50 mg/kg
# [9] = system: Mus musculus; experiment: In vivo inhibition of HSP90 in human GTL16 cells overexpressing c-Met xenografted in CD-1 nude mouse assessed as downregulation of c-Met protein expression at 50 mg/kg, ip administered as q5d/week for 2 weeks starting 3 days after tumor injection measured at 6 hrs post last dose by Western blot analysis; type: functional, organism-based; design: dose 50 mg/kg
# [10] = system: Mus musculus; experiment: In vivo inhibition of HSP90 in human A431 cells overexpressing EGFR xenografted in CD-1 nude mouse assessed as downregulation of AKT protein expression at 50 mg/kg, ip administered as q5d/week for 2 weeks starting 3 days after tumor injection measured at 2 hrs post last dose by Western blot analysis; type: functional, organism-based; design: dose 50 mg/kg; conditions: A-431
# [11] = system: NCI-H460; experiment: Induction of apoptosis in human NCI-H460 cells assessed as cell with hypodiploid DNA content at 2 times IC50 after 24 to 72 hrs by propidium iodide staining-based FACS flow cytometric analysis; type: functional
# [12] = system: Mus musculus; experiment: In vivo inhibition of HSP90 in human A431 cells overexpressing EGFR xenografted in CD-1 nude mouse assessed as induction of HSP70 protein expression at 50 mg/kg, ip administered as q5d/week for 2 weeks starting 3 days after tumor injection measured at 2 hrs post last dose by Western blot analysis; type: functional, organism-based; design: dose 50 mg/kg; conditions: A-431
# [13] = system: NCI-H460; experiment: Cell cycle arrest in human NCI-H460 cells assessed as accumulation at G2/M phase at 2 times IC50 after 24 to 72 hrs by propidium iodide staining-based FACS flow cytometric analysis; type: functional
# [14] = system: Mus musculus; experiment: In vivo inhibition of HSP90 in human A431 cells overexpressing EGFR xenografted in CD-1 nude mouse assessed as downregulation of CDK4 protein expression at 50 mg/kg, ip administered as q5d/week for 2 weeks starting 3 days after tumor injection measured at 2 hrs post last dose by Western blot analysis; type: functional, organism-based; design: dose 50 mg/kg; conditions: A-431
# [15] = system: A-431; experiment: Antitumor activity against human A431 cells overexpressing EGFR xenografted in CD-1 nude mouse assessed as tumor growth inhibition at 50 mg/kg, ip administered as q5d/week for 2 weeks starting 3 days after tumor injection measured on day 5 post last dose relative to vehicle-treated control; type: functional, organism-based; design: dose 50 mg/kg; summary of the method: as §2
# [16] = target: T1, Polyamine deacetylase HDAC10 (Homo sapiens, UniProt Q969S8); experiment: Inhibition of human HDAC-10 using RHKK(Ac) as substrate by fluorescence assay
# T1 sequence (Q969S8 whole entry): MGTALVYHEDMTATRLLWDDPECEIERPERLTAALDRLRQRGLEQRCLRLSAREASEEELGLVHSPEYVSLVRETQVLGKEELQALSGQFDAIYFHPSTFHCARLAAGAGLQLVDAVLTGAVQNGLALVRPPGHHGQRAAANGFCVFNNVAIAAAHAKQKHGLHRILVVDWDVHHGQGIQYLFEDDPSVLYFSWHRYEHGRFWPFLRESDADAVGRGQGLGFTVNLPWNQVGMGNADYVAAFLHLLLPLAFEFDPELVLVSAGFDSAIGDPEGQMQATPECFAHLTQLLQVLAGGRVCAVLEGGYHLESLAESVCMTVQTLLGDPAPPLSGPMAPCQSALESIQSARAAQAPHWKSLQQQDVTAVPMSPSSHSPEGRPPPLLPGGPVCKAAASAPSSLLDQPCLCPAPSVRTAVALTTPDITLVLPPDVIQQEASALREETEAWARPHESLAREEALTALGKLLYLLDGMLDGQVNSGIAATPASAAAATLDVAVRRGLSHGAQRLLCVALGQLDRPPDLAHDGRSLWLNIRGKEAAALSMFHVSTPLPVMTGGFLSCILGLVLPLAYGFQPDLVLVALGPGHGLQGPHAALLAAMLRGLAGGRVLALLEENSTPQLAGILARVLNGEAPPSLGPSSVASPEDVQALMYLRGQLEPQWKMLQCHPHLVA
# [17] = target: T2, Protein deacetylase HDAC6 (Homo sapiens, UniProt Q9UBN7); experiment: Inhibition of human HDAC-6 using RHKK(Ac) as substrate by fluorescence assay
# T2 sequence (Q9UBN7 whole entry): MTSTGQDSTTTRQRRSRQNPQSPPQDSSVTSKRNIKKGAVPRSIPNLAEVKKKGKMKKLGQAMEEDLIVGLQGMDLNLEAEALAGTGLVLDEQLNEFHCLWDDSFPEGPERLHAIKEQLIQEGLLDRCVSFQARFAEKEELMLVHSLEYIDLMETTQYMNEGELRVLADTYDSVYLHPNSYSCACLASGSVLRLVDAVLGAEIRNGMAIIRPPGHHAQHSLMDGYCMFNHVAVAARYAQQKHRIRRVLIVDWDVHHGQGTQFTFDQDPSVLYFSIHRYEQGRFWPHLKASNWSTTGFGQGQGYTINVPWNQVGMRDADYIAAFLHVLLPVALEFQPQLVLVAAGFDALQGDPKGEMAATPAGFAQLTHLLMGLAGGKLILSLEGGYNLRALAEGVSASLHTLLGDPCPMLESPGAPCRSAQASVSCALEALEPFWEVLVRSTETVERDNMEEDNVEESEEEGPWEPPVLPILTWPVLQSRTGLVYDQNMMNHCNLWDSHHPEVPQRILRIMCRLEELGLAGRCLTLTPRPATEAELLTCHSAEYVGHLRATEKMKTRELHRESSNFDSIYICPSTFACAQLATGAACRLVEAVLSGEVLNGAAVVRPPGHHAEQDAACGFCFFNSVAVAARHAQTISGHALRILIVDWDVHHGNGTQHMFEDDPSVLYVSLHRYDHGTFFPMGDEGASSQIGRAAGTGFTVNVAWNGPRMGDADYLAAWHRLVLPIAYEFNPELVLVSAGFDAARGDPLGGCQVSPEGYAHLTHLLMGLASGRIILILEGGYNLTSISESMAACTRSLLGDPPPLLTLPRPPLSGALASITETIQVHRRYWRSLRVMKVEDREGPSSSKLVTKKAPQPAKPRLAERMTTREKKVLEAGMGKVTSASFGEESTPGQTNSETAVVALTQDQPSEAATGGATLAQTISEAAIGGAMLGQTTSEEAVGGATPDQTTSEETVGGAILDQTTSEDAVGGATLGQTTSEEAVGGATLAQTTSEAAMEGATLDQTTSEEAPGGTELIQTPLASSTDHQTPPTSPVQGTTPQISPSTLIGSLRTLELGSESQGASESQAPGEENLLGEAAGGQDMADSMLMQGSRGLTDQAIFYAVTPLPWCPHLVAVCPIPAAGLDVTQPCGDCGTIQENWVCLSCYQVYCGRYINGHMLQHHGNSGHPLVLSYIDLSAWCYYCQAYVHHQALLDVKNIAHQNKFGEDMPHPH
# [18] = target: T3, Histone deacetylase 11 (Homo sapiens, UniProt Q96DB2); experiment: Inhibition of human HDAC-11 using RHKK(Ac) as substrate by fluorescence assay
# T3 sequence (Q96DB2 whole entry): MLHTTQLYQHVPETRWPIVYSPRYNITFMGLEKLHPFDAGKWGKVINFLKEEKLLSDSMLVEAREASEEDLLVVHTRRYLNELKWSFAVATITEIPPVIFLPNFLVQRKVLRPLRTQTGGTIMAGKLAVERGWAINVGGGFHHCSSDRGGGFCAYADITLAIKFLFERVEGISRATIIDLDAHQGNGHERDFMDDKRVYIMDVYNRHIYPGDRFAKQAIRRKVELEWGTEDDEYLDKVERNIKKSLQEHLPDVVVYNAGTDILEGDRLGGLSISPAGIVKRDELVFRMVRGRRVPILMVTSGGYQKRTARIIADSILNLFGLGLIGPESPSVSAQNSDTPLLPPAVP
# [19] = target: T4, Histone deacetylase 8 (Homo sapiens, UniProt Q9BY41); experiment: Inhibition of human HDAC-8 using RHKK(Ac) as substrate by fluorescence assay
# T4 sequence (Q9BY41 whole entry): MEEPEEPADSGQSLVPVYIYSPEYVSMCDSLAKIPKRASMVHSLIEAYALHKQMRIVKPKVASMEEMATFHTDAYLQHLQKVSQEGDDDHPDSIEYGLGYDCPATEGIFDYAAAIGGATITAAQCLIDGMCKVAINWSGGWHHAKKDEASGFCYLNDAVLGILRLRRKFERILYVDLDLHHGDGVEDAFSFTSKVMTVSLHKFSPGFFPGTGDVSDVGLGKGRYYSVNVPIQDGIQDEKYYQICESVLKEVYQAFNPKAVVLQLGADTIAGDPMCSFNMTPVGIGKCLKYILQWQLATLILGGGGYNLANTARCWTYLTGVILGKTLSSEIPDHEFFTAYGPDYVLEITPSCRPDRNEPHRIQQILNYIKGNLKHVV
# [20] = target: Heat shock protein HSP 90-alpha (Homo sapiens, UniProt P07900); experiment: Displacement of GM-FITC from full-length recombinant human Hsp90-alpha after 4 hrs by fluorescence polarization assay
# [21] = system: NCI-H460; experiment: Cytotoxicity against human NCI-H460 cells assessed as growth inhibition after 72 hrs by SRB assay; type: functional, cell-based; conditions: NCI-H460, 72 h
# Summary of the method: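 NCI-H460 cells grown in RPMI-1640 with 10% heat-inactivated FBS, seeded at about 10% confluence and allowed 24 h recovery. Exposed to graded drug concentrations or solvent for 72 h. Surviving fraction measured by sulforhodamine B. IC50 is the concentration giving a 50% drop in cell number vs vehicle, from dose-response curve fitting; mean of n=4 with SD.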
# [22] = target: Histone deacetylase 3/Nuclear receptor corepressor 2 (HDAC3/NCoR2) (Homo sapiens, UniProt O15379); experiment: Inhibition of human HDAC-3/NCOR2 using RHKK(Ac) as substrate by fluorescence assay; type: protein-complex assay
# Sequence of Histone deacetylase 3/Nuclear receptor corepressor 2 (HDAC3/NCoR2) (O15379 whole entry): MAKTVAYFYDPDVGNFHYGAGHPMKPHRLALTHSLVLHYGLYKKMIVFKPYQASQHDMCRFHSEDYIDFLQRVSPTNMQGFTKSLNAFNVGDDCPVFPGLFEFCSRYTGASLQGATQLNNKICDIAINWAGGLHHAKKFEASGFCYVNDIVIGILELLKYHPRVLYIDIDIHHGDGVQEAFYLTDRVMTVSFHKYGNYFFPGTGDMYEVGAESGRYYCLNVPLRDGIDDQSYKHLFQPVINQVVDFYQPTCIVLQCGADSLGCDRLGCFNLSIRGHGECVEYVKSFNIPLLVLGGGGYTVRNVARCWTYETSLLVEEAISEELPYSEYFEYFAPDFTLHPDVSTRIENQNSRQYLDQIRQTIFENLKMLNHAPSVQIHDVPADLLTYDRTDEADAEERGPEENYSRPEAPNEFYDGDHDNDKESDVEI
# Sequence of Histone deacetylase 3/Nuclear receptor corepressor 2 (HDAC3/NCoR2) (Q9Y618 whole entry, further chain): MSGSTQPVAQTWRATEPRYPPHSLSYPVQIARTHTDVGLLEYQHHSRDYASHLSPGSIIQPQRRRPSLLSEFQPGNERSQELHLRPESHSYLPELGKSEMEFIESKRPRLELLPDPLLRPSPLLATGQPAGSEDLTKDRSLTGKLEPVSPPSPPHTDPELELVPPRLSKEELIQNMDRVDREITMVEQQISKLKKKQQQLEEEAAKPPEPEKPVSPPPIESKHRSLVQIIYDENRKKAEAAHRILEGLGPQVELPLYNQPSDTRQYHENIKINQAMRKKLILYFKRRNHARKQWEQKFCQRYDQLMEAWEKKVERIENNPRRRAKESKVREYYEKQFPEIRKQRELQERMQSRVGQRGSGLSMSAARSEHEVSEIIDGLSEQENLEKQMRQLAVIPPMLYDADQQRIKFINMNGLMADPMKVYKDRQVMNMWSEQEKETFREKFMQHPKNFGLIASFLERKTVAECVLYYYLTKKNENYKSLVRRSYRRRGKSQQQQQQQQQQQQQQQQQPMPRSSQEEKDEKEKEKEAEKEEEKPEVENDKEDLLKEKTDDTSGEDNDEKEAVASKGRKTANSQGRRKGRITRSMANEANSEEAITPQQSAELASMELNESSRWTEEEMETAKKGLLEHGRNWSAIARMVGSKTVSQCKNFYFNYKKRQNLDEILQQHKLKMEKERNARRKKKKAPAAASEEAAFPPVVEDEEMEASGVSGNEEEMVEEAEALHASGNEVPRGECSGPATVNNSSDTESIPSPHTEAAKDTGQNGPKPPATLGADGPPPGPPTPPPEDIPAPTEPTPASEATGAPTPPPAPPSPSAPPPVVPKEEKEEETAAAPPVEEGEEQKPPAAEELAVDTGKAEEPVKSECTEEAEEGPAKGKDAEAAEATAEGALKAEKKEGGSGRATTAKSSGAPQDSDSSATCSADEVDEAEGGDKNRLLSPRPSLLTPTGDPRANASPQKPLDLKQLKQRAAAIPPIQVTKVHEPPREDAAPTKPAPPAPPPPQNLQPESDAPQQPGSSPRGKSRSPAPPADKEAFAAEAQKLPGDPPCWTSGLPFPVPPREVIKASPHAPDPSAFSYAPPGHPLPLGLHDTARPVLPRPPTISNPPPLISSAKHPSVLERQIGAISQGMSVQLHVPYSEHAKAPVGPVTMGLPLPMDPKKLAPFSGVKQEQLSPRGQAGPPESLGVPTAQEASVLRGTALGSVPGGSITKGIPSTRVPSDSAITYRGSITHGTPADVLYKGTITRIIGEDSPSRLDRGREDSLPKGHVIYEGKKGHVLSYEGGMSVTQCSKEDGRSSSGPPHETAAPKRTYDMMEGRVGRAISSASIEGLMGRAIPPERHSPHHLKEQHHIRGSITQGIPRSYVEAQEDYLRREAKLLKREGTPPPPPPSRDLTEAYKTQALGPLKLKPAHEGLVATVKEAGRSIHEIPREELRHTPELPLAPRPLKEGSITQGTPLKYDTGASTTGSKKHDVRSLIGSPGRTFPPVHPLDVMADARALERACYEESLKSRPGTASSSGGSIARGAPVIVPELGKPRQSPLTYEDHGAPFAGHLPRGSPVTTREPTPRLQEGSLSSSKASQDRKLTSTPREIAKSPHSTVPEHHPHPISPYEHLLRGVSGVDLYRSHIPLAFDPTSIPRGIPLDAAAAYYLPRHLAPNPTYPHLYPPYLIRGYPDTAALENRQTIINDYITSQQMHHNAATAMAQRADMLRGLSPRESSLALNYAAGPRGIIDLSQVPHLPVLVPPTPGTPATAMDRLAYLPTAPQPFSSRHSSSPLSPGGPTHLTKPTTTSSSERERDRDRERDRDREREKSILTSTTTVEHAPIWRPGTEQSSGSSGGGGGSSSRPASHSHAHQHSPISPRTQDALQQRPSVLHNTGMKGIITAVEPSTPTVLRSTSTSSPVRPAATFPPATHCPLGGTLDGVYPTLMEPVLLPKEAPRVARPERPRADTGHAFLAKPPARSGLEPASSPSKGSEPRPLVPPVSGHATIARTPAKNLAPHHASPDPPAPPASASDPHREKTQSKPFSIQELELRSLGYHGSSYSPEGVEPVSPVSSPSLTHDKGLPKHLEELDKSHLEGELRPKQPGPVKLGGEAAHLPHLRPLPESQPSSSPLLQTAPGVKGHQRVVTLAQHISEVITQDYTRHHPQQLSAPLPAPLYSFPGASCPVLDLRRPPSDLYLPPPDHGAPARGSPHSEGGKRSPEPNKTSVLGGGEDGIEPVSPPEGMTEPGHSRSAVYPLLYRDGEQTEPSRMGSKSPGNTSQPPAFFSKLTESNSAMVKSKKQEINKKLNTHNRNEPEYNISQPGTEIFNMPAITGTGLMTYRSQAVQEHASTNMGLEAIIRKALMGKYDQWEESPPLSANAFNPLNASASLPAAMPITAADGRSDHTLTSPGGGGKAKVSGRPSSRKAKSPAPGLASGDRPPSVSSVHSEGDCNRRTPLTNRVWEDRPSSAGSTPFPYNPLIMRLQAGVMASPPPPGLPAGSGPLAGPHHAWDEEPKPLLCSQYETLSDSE
# [23] = target: Histone deacetylase 5 (Homo sapiens, UniProt Q9UQL6); experiment: Inhibition of human HDAC-5 using RHKK(Ac) as substrate by fluorescence assay
# Sequence of Histone deacetylase 5 (Q9UQL6 whole entry): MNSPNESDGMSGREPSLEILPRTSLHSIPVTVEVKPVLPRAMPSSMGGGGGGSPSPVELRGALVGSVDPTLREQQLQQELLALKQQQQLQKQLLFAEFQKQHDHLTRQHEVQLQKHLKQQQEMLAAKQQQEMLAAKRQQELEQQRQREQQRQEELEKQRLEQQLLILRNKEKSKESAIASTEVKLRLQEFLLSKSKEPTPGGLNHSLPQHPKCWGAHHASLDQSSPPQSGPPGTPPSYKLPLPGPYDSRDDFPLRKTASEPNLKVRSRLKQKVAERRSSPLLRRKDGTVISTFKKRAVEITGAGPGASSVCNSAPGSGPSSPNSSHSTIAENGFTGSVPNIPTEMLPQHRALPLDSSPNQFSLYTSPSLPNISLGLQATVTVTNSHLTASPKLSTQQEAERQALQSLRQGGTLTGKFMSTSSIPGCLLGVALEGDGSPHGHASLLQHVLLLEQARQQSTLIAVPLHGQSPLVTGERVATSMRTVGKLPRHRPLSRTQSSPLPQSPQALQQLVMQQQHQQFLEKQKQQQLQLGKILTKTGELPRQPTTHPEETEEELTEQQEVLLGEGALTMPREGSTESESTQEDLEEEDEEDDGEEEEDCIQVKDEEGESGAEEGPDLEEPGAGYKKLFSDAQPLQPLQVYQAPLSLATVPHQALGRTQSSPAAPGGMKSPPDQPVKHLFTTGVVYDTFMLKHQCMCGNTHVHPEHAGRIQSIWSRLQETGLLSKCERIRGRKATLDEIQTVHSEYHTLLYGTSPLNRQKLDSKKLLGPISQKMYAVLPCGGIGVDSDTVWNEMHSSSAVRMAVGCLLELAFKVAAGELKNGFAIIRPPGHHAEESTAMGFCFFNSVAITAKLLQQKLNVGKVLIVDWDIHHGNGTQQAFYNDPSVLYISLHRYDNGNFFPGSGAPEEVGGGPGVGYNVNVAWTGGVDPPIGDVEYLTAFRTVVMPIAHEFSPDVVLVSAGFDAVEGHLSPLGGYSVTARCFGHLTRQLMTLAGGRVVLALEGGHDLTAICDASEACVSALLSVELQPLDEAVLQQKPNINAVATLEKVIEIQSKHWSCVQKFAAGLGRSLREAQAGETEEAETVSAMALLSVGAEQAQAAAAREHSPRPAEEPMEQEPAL
# [24] = target: Histone deacetylase 2 (Homo sapiens, UniProt Q92769); experiment: Inhibition of human HDAC-2 using RHKK(Ac) as substrate by fluorescence assay
# Sequence of Histone deacetylase 2 (Q92769 whole entry): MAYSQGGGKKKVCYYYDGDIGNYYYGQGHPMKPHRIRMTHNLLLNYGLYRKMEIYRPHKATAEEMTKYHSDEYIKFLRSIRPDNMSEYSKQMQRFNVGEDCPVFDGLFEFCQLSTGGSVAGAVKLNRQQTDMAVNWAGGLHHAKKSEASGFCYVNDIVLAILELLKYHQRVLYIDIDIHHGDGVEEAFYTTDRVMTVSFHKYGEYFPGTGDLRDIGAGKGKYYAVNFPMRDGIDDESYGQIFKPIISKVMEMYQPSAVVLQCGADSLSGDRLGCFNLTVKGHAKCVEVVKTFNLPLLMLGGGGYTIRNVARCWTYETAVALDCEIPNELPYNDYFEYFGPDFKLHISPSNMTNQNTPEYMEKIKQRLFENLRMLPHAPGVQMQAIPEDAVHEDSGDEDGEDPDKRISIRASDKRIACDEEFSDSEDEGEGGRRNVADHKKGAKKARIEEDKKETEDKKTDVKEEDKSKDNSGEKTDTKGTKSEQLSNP
# [25] = target: Histone deacetylase 4 (Homo sapiens, UniProt P56524); experiment: Inhibition of human HDAC-4 using RHKK(Ac) as substrate by fluorescence assay
# [26] = target: Histone deacetylase 1 (Homo sapiens, UniProt Q13547); experiment: Inhibition of human HDAC-1 using RHKK(Ac) as substrate by fluorescence assay
# Sequence of Histone deacetylase 1 (Q13547 whole entry): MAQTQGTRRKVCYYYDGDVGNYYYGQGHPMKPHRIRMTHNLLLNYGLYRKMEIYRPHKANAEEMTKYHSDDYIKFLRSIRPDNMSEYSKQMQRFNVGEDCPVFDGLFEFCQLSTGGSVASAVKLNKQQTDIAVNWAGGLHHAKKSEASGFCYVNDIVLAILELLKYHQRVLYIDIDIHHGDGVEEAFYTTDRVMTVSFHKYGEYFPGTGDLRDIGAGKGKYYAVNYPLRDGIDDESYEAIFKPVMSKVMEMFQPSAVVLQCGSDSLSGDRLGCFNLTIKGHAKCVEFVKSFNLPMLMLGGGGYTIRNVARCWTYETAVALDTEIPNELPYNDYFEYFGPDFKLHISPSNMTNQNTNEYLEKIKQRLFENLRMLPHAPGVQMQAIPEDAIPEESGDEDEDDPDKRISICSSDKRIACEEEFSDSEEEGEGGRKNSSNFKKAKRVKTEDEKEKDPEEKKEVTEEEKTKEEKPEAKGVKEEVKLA
smiles,measurement,setting,value
CCNC(=O)c1noc(-c2cc(C(C)C)c(O)cc2O)c1-c1ccc(CN2CCOCC2)cc1 [LUMINESPIB],"remaining at 2 h, 5 µM",[1],56%
same,MTD at 2 weeks,[2],50 mg/kg
same,TGI,[3],Active
same,inhibition,[4],Active
same,MTD at 2 weeks,[5],50 mg/kg
same,inhibition,[6],Active
same,inhibition,[7],Active
same,inhibition,[8],Active
same,inhibition,[9],Active
same,inhibition,[10],Active
same,Activity,[11],Active
same,inhibition,[12],Active
same,Activity,[13],Active
same,inhibition,[14],Active
same,TGI,[15],Active
CC(C)c1cc(-n2nnc(C(=O)NCCCCCCC(=O)NO)c2-c2ccc(CN3CCOCC3)cc2)c(O)cc1O,IC50,[16],3.22 µM
same,IC50,[17],0.012 µM
same,IC50,[18],1.77 µM
same,IC50,[19],0.717 µM
same,IC50,[20],0.031 µM
same,IC50,[21],> 1 µM
same,IC50,[22],2.79 µM
same,IC50,[23],1.91 µM
same,IC50,[24],5.61 µM
same,IC50,[25],71.5 µM
same,IC50,[26],3.1 µM

# Source: ChEMBL document CHEMBL3232837, “Synthesis and evaluation of new Hsp90 inhibitors based on a 1,4,5-trisubstituted 1,2,3-triazole scaffold” (J Med Chem, 2014)
